Test [1] relates to Aphis craccivora. The test can be described thus: Larvicidal activity against Aphis craccivora (cowpea aphid) at 200 mg/kg by leaf dip method. The class given is functional.
Test [2] concerns Plutella xylostella. Nature of the test: Stomach toxicity against Plutella xylostella (diamondback moth) assessed as larvicidal activity at 600 mg/kg by leaf dip method. The class given is functional.
The subject of test [3] is Tetranychus cinnabarinus. Nature of the test: Acaricidal activity against Tetranychus cinnabarinus (carmine spider mite) eggs at 200 mg/kg by leaf dip method. The class given is functional, Egg.
Test [4] relates to Tetranychus cinnabarinus. Nature of the test: Acaricidal activity against Tetranychus cinnabarinus (carmine spider mite) larvae at 200 mg/kg by leaf dip method. The class given is functional.
Test [5] deals with Helicoverpa armigera. Nature of the test: Stomach toxicity against third-instars Helicoverpa armigera assessed as larvicidal activity at 11 mg/kg at 25 +/- 1 degC after 3 days. The class given is functional. The method, boiled down: (§1)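 Diet-incorporation assay on third-instar larvae. Samples dissolved in acetone to the desired final concentrations; 3 mL of test solution mixed evenly into about 27 g of prepared feed, then dispensed into 24-well plates. Run in triplicate at 25 ± 1 °C. Dead/alive scoring 3 days after treatment; mortality corrected by Abbott's formula on a 0–100 scale.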

The test system of test [6] is Helicoverpa armigera. The test can be described thus: Stomach toxicity against third-instars Helicoverpa armigera assessed as larvicidal activity at 110 mg/kg at 25 +/- 1 degC after 3 days. The class given is functional. The method, boiled down: as §1
The test system of test [7] is Culex pipiens pallens. The test can be described thus: Larvicidal activity against Culex pipiens pallens (mosquito) at 5 mg/kg. The format is functional.
The subject of test [8] is Culex pipiens pallens. The test can be described thus: Larvicidal activity against Culex pipiens pallens (mosquito). The class given is functional.
Test [9] relates to Aphis craccivora. Nature of the test: Larvicidal activity against Aphis craccivora (cowpea aphid) at 600 mg/kg by leaf dip method. The class given is functional.
The test system of test [10] is Culex pipiens pallens. Nature of the test: Larvicidal activity against Culex pipiens pallens (mosquito) at 1 mg/kg. The format is functional.
The subject of test [11] is Tetranychus cinnabarinus. Nature of the test: Acaricidal activity against Tetranychus cinnabarinus (carmine spider mite) eggs at 600 mg/kg by leaf dip method. The class given is functional, Egg.
Test [12] deals with Plutella xylostella. The test can be described thus: Stomach toxicity against Plutella xylostella (diamondback moth) assessed as larvicidal activity at 200 mg/kg by leaf dip method. The class given is functional.
In test [13] the test system is Culex pipiens pallens. The test can be described thus: Larvicidal activity against Culex pipiens pallens (mosquito) at 2 mg/kg. The format is functional.
For test [14], the system named is Tetranychus cinnabarinus. The test can be described thus: Acaricidal activity against Tetranychus cinnabarinus (carmine spider mite) adults at 200 mg/kg by leaf dip method. The class given is functional.
In test [15] the test system is Helicoverpa armigera. The test can be described thus: Stomach toxicity against third-instars Helicoverpa armigera assessed as larvicidal activity at 22 mg/kg at 25 +/- 1 degC after 3 days. The format is functional. The method, boiled down:
as §1

In test [16] the test system is Tetranychus cinnabarinus. Nature of the test: Acaricidal activity against Tetranychus cinnabarinus (carmine spider mite) larvae at 600 mg/kg by leaf dip method. The class given is functional.
For test [17], the system named is Helicoverpa armigera. Nature of the test: Stomach toxicity against third-instars Helicoverpa armigera assessed as larvicidal activity at 55 mg/kg at 25 +/- 1 degC after 3 days. The class given is functional. The method, boiled down:
as §1

Test [18] relates to Culex pipiens pallens. The test can be described thus: Larvicidal activity against Culex pipiens pallens (mosquito) at 0.5 mg/kg. The class given is functional.
Test [19] concerns Tetranychus cinnabarinus. Nature of the test: Acaricidal activity against Tetranychus cinnabarinus (carmine spider mite) adults at 600 mg/kg by leaf dip method. The format is functional.
Test [20] has as its system Helicoverpa armigera. The test can be described thus: Stomach toxicity against third-instars Helicoverpa armigera assessed as larvicidal activity at 25 +/- 1 degC after 3 days. The class given is functional. The method, boiled down:
as §1

For test [21], the system named is Helicoverpa armigera. The test can be described thus: Stomach toxicity against third-instars Helicoverpa armigera assessed as larvicidal activity at 5.5 mg/kg at 25 +/- 1 degC after 3 days. The class given is functional. The method, boiled down: as §1

This note sets out measurements from ChEMBL document CHEMBL3046583, “Design, synthesis, and insecticidal activity of novel pyrazole derivatives containing α-hydroxymethyl-N-benzyl carboxamide, α-chloromethyl-N-benzyl carboxamide, and 4,5-dihydrooxazole moieties” (2012).

As for `CCc1cc(C(=O)NC(CCl)c2ccc(Oc3ccccc3)cc2)n(C)n1` (centres undefined), the Activity was 95% in test [1]; 45% in test [2]; 40% in test [3]; 30% in test [4]; 0% in test [5]; 100% in [6]. Besides, the Activity in test [7] was 100%; in test [9], 100%; in [10], 100%; in test [11], 50%; in [12] it was 30%; in test [13], 100%. The Activity in test [14] was found to be 0%; in test [15] it was 40%; in test [16], 40%; in test [17], 100%; in test [18] it was 60%; in test [19], 50%. The compound further had an LC50 in test [8] of 0.35 mg/kg.
As for `CCc1nn(C)c(C2=NC(c3ccc(Oc4ccccc4)cc3)CO2)c1Cl` (centres undefined), the Activity came out at 60% in [1]; 90% in [2]; 0% in [4]; 90% in test [5]; 100% in test [6]; 100% in [7]. Also, the Activity in test [9] came to 90%; in [10], 0%; in test [11] it was 0%; in test [12], 20%; in test [13], 60%; in [21], 60%. Besides, the Activity in [15] was 100%; in test [16], 25%; in test [17], 100%; in test [19], 0%. Also, the LC50 in test [20] was 2.8 mg/kg.
Consider `CCc1nn(C)c(C(=O)NCc2ccc(C(C)(C)C)cc2)c1Cl` [TEBUFENPYRAD], for which the Activity in test [1] is reported as 100%; in [3] it was 100%; in test [4] it was 100%; in test [7], 100%; in test [9], 100%; in test [10], 70%. Further, the Activity is 100% in test [11]; 100% in [13]; 100% in [14]; 100% in test [16]; 0% in [18]; 100% in test [19]. The LC50 in [8] was determined as 0.61 mg/kg.
